{
  "source": "ChEMBL document CHEMBL1687823",
  "about": "“PA-824 exhibits time-dependent activity in a murine model of tuberculosis” (Antimicrob Agents Chemother, 2011)",
  "key": {"[1]": {"system": "Mycobacterium tuberculosis", "experiment": "fT>MIC for >= 1 log reduction in CFU count in Mycobacterium tuberculosis H37Rv in using simulated dose of at 200 mg assessed as time during compound concentration exceeds MIC of 0.12500 ug/ml assuming 15% unbound compound concentration by one compartment human pharmacokinetic model", "format": "functional", "in_short": "(§1)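 A one-compartment PK model was fitted to human data to get median parameters. It simulated steady-state total and free concentrations for 100, 200 or 400 mg once daily, assuming 5, 7, 10 or 15% unbound drug. Free T>MIC was computed against MICs of 0.03125–0.25 µg/ml and compared with the mouse-derived T>MIC target for 1-log10 kill.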"}, "[2]": {"system": "Mycobacterium tuberculosis", "experiment": "Antitubercular activity against Mycobacterium tuberculosis H37Rv infected in BALB/c mouse assessed as reduction in log10 CFU count at 96 mg/kg, po for 5 days relative to control", "format": "functional"}, "[3]": {"system": "Mycobacterium tuberculosis", "experiment": "fT>MIC for >= 1 log reduction in CFU count in Mycobacterium tuberculosis H37Rv in using simulated dose of at 100 mg assessed as time during compound concentration exceeds MIC of 0.12500 ug/ml assuming 7% unbound compound concentration by one compartment human pharmacokinetic model", "format": "functional", "in_short": "as §1"}, "[4]": {"system": "Mycobacterium tuberculosis", "experiment": "fT>MIC for >= 1 log reduction in CFU count in Mycobacterium tuberculosis H37Rv in using simulated dose of at 200 mg assessed as time during compound concentration exceeds MIC of 0.25000 ug/ml assuming 7% unbound compound concentration by one compartment human pharmacokinetic model", "format": "functional", "in_short": "as §1"}, "[5]": {"system": "Mycobacterium tuberculosis", "experiment": "fT>MIC for >= 1 log reduction in CFU count in Mycobacterium tuberculosis H37Rv in using simulated dose of at 200 mg assessed as time during compound concentration exceeds MIC of 0.06250 ug/ml assuming 15% unbound compound concentration by one compartment human pharmacokinetic model", "format": "functional", "in_short": "as §1"}, "[6]": {"system": "Mycobacterium tuberculosis", "experiment": "fT>MIC for >= 1 log reduction in CFU count in Mycobacterium tuberculosis H37Rv in using simulated dose of at 400 mg assessed as time during compound concentration exceeds MIC of 0.06250 ug/ml assuming 15% unbound compound concentration by one compartment human pharmacokinetic model", "format": "functional", "in_short": "as §1"}, "[7]": {"system": "Mycobacterium tuberculosis", "experiment": "fT>MIC for >= 1 log reduction in CFU count in Mycobacterium tuberculosis H37Rv in using simulated dose of at 400 mg assessed as time during compound concentration exceeds MIC of 0.12500 ug/ml assuming 7% unbound compound concentration by one compartment human pharmacokinetic model", "format": "functional", "in_short": "(§2)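 Human steady-state simulation: one-compartment PK model fitted to patient data, chosen by AIC. Median PK parameters used to simulate total and free concentrations, assuming 5, 7, 10 or 15% unbound, for 100, 200 and 400 mg once daily. Free levels compared with MICs of 0.03125 to 0.25 µg/ml to give %T>MIC; T>MIC is the cumulative percentage of the dosing interval above MIC.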"}, "[8]": {"system": "Mycobacterium tuberculosis", "experiment": "fT>MIC for >= 1 log reduction in CFU count in Mycobacterium tuberculosis H37Rv in using simulated dose of at 200 mg assessed as time during compound concentration exceeds MIC of 0.25000 ug/ml assuming 5% unbound compound concentration by one compartment human pharmacokinetic model", "format": "functional", "in_short": "as §1"}, "[9]": {"system": "Mycobacterium tuberculosis", "experiment": "Antitubercular activity against Mycobacterium tuberculosis H37Rv infected in BALB/c mouse at 12.5 mg/kg, po for 5 days relative to control", "format": "functional, organism-based", "design": "dose 12.5 mg/kg"}, "[10]": {"system": "Mycobacterium tuberculosis", "experiment": "fT>MIC for >= 1 log reduction in CFU count in Mycobacterium tuberculosis H37Rv in using simulated dose of at 100 mg assessed as time during compound concentration exceeds MIC of 0.03125 ug/ml assuming 10% unbound compound concentration by one compartment human pharmacokinetic model", "format": "functional", "in_short": "as §1"}, "[11]": {"system": "Mycobacterium tuberculosis", "experiment": "fT>MIC for >= 1 log reduction in CFU count in Mycobacterium tuberculosis H37Rv in using simulated dose of at 400 mg assessed as time during compound concentration exceeds MIC of 0.25000 ug/ml assuming 10% unbound compound concentration by one compartment human pharmacokinetic model", "format": "functional", "in_short": "as §2"}, "[12]": {"system": "Mycobacterium tuberculosis", "experiment": "fT>MIC for >= 1 log reduction in CFU count in Mycobacterium tuberculosis H37Rv in using simulated dose of at 400 mg assessed as time during compound concentration exceeds MIC of 0.12500 ug/ml assuming 5% unbound compound concentration by one compartment human pharmacokinetic model", "format": "functional", "in_short": "as §2"}, "[13]": {"system": "Mycobacterium tuberculosis", "experiment": "fT>MIC for >= 1 log reduction in CFU count in Mycobacterium tuberculosis H37Rv in using simulated dose of at 100 mg assessed as time during compound concentration exceeds MIC of 0.12500 ug/ml assuming 5% unbound compound concentration by one compartment human pharmacokinetic model", "format": "functional", "in_short": "as §1"}, "[14]": {"system": "Mycobacterium tuberculosis", "experiment": "fT>MIC for >= 1 log reduction in CFU count in Mycobacterium tuberculosis H37Rv in using simulated dose of at 200 mg assessed as time during compound concentration exceeds MIC of 0.03125 ug/ml assuming 7% unbound compound concentration by one compartment human pharmacokinetic model", "format": "functional", "in_short": "as §1"}, "[15]": {"system": "Mycobacterium tuberculosis", "experiment": "fT>MIC for >= 1 log reduction in CFU count in Mycobacterium tuberculosis H37Rv in using simulated dose of at 200 mg assessed as time during compound concentration exceeds MIC of 0.12500 ug/ml assuming 10% unbound compound concentration by one compartment human pharmacokinetic model", "format": "functional", "in_short": "as §1"}, "[16]": {"system": "Mycobacterium tuberculosis", "experiment": "Antitubercular activity against Mycobacterium tuberculosis H37Rv infected in po dosed BALB/c mouse assessed as reduction in log10 CFU count by single dose study", "format": "functional, organism-based"}, "[17]": {"system": "Mycobacterium tuberculosis", "experiment": "fT>MIC for >= 1 log reduction in CFU count in Mycobacterium tuberculosis H37Rv in using simulated dose of at 200 mg assessed as time during compound concentration exceeds MIC of 0.25000 ug/ml assuming 10% unbound compound concentration by one compartment human pharmacokinetic model", "format": "functional", "in_short": "as §1"}, "[18]": {"system": "Mycobacterium tuberculosis", "experiment": "fT>MIC for >= 1 log reduction in CFU count in Mycobacterium tuberculosis H37Rv in using simulated dose of at 100 mg assessed as time during compound concentration exceeds MIC of 0.03125 ug/ml assuming 7% unbound compound concentration by one compartment human pharmacokinetic model", "format": "functional", "in_short": "as §1"}, "[19]": {"system": "Mycobacterium tuberculosis", "experiment": "fT>MIC for >= 1 log reduction in CFU count in Mycobacterium tuberculosis H37Rv in using simulated dose of at 200 mg assessed as time during compound concentration exceeds MIC of 0.03125 ug/ml assuming 15% unbound compound concentration by one compartment human pharmacokinetic model", "format": "functional", "in_short": "as §1"}},
  "note": "The source made the active and inactive calls. The rule behind the calls is not given here.",
  "data": [
    {"smiles": "O=[N+]([O-])c1cn2c(n1)OC[C@@H](OCc1ccc(OC(F)(F)F)cc1)C2", "note": "[PRETOMANID]", "values": [
      {"measurement": "fT>MIC", "setting": "[1]", "result": 67, "unit": "%"},
      {"measurement": "log10cfu", "setting": "[2]", "result": 2},
      {"measurement": "fT>MIC", "setting": "[3]", "result": 0, "unit": "%"},
      {"measurement": "fT>MIC", "setting": "[4]", "result": 0, "unit": "%"},
      {"measurement": "fT>MIC", "setting": "[5]", "result": 100, "unit": "%"},
      {"measurement": "fT>MIC", "setting": "[6]", "result": 100, "unit": "%"},
      {"measurement": "fT>MIC", "setting": "[7]", "result": 67, "unit": "%"},
      {"measurement": "fT>MIC", "setting": "[8]", "result": 0, "unit": "%"},
      {"measurement": "Activity", "setting": "[9]", "result": "Active"},
      {"measurement": "fT>MIC", "setting": "[10]", "result": 100, "unit": "%"},
      {"measurement": "fT>MIC", "setting": "[11]", "result": 46, "unit": "%"},
      {"measurement": "fT>MIC", "setting": "[12]", "result": 46, "unit": "%"},
      {"measurement": "fT>MIC", "setting": "[13]", "result": 0, "unit": "%"},
      {"measurement": "fT>MIC", "setting": "[14]", "result": 100, "unit": "%"},
      {"measurement": "fT>MIC", "setting": "[15]", "result": 46, "unit": "%"},
      {"measurement": "Activity", "setting": "[16]", "result": "Dose-dependent effect"},
      {"measurement": "fT>MIC", "setting": "[17]", "result": 0, "unit": "%"},
      {"measurement": "fT>MIC", "setting": "[18]", "result": 67, "unit": "%"},
      {"measurement": "fT>MIC", "setting": "[19]", "result": 100, "unit": "%"}
    ]}
  ]
}
